According to ChEMBL document CHEMBL1141699, “Design, synthesis, and antibacterial activities of novel 3,6-bicyclolide oximes: length optimization and zero carbon linker oximes” (2008):
Converted amounts (≈) assume the structure as drawn.

Tests used:
Format in all cases: functional
[1] = test system: Haemophilus influenzae; experiment: Antibacterial activity against ampicillin-susceptible Haemophilus influenzae by broth-microdilution method
[2] = test system: Streptococcus pneumoniae; experiment: Antibacterial activity against efflux-resistant Streptococcus pneumoniae 7701 expressing mefA by broth-microdilution method
In short: (§1)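 MIC (µg/ml) by broth microdilution following CLSI standards.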

[3] = test system: Streptococcus pyogenes; experiment: Antibacterial activity against efflux-resistant Streptococcus pyogenes 1323 expressing mefA by broth-microdilution method; in short: as §1
[4] = test system: Streptococcus pyogenes; experiment: Antibacterial activity against MLSB-resistant Streptococcus pyogenes 2912 expressing ermA by broth-microdilution method; in short: as §1
[5] = test system: Staphylococcus aureus; experiment: Antibacterial activity against MLSB-resistant Staphylococcus aureus 27660 expressing ermA by broth-microdilution method; in short: as §1
[6] = test system: Moraxella catarrhalis; experiment: Antibacterial activity against Moraxella catarrhalis by broth-microdilution method
In short: (§2)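 MICs were determined by broth microdilution following CLSI standards and reported in µg/ml.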

[7] = test system: Staphylococcus aureus; experiment: Antibacterial activity against erythromycin-susceptible Staphylococcus aureus 29213 by broth-microdilution method; settings: ATCC29213; in short: as §1
[8] = test system: Streptococcus pyogenes; experiment: Antibacterial activity against erythromycin-susceptible Streptococcus pyogenes 19615 by broth-microdilution method; in short: as §2
[9] = test system: Streptococcus pneumoniae; experiment: Antibacterial activity against MLSB-resistant Streptococcus pneumoniae 700906 expressing erm by broth-microdilution method; in short: as §1
[10] = test system: Staphylococcus aureus; experiment: Antibacterial activity against methicillin-resistant Staphylococcus aureus 33591 by broth-microdilution method; in short: as §1
[11] = test system: Streptococcus pneumoniae; experiment: Antibacterial activity against erythromycin-susceptible Streptococcus pneumoniae 49619 by broth-microdilution method; in short: as §1
[12] = test system: Haemophilus influenzae; experiment: Antibacterial activity against ampicillin-resistant Haemophilus influenzae 33929 expressing beta-lactamase by broth-microdilution method; in short: as §1

Structure (SMILES) | MIC [1] [µg/mL] | MIC [2] [µg/mL] | MIC [3] [µg/mL] | MIC [4] [µg/mL] | MIC [5] [µg/mL] | MIC [6] [µg/mL] | MIC [7] [µg/mL] | MIC [8] [µg/mL] | MIC [9] [µg/mL] | MIC [10] [µg/mL] | MIC [11] [µg/mL] | MIC [12] [µg/mL]
CC[C@H]1OC(=O)[C@H](C)[C@H]2OC/C(=N\Oc3ccc4ccccc4c3)CCO[C@](C)(C[C@@H](C)C(=O)[C@H](C)[C@H]3NC(=O)O[C@@]31C)[C@H](O[C@@H]1O[C@H](C)C[C@H](N(C)C)[C@H]1O)[C@H]2C | 4 (≈ 4.94 µM) | 0.125 (≈ 0.154 µM) | 0.125 (≈ 0.154 µM) | 2 (≈ 2.47 µM) | 0.25 (≈ 0.309 µM) | 0.25 (≈ 0.309 µM) | 0.25 (≈ 0.309 µM) | ≤ 0.06 | 0.5 (≈ 0.617 µM) | 32 (≈ 39.5 µM) | ≤ 0.06 | 8 (≈ 9.88 µM)
CC[C@H]1OC(=O)[C@H](C)[C@H]2OC/C(=N\Oc3ccccc3)CCO[C@](C)(C[C@@H](C)C(=O)[C@H](C)[C@H]3NC(=O)O[C@@]31C)[C@H](O[C@@H]1O[C@H](C)C[C@H](N(C)C)[C@H]1O)[C@H]2C | 2 (≈ 2.63 µM) |  |  | 4 (≈ 5.26 µM) | ≤ 0.06 | ≤ 0.06 | ≤ 0.06 | ≤ 0.06 | 32 (≈ 42.1 µM) | > 64 | ≤ 0.06 | 1 (≈ 1.32 µM)
CC[C@H]1OC(=O)[C@H](C)[C@H]2OC/C(=N\OCc3ccccc3)CCO[C@](C)(C[C@@H](C)C(=O)[C@H](C)[C@H]3NC(=O)O[C@@]31C)[C@H](O[C@@H]1O[C@H](C)C[C@H](N(C)C)[C@H]1O)[C@H]2C | 2 (≈ 2.58 µM) |  | 0.125 (≈ 0.162 µM) | 4 (≈ 5.17 µM) | ≤ 0.06 | ≤ 0.06 | ≤ 0.06 | ≤ 0.06 | > 64 | > 64 | ≤ 0.06 | 2 (≈ 2.58 µM)
CC[C@H]1OC(=O)[C@H](C)[C@H]2OC/C(=N\OCCCCCc3ccccc3)CCO[C@](C)(C[C@@H](C)C(=O)[C@H](C)[C@H]3NC(=O)O[C@@]31C)[C@H](O[C@@H]1O[C@H](C)C[C@H](N(C)C)[C@H]1O)[C@H]2C | 4 (≈ 4.82 µM) | 0.125 (≈ 0.151 µM) | 0.125 (≈ 0.151 µM) | 8 (≈ 9.64 µM) | 0.25 (≈ 0.301 µM) | 0.25 (≈ 0.301 µM) | 0.25 (≈ 0.301 µM) | ≤ 0.06 | 8 (≈ 9.64 µM) | > 64 | ≤ 0.06 | 4 (≈ 4.82 µM)
CC[C@H]1OC(=O)[C@H](C)[C@H]2OC/C(=N\Oc3ccccc3Cl)CCO[C@](C)(C[C@@H](C)C(=O)[C@H](C)[C@H]3NC(=O)O[C@@]31C)[C@H](O[C@@H]1O[C@H](C)C[C@H](N(C)C)[C@H]1O)[C@H]2C | 2 (≈ 2.52 µM) |  |  | 4 (≈ 5.04 µM) | ≤ 0.06 | ≤ 0.06 | ≤ 0.06 | ≤ 0.06 | 32 (≈ 40.3 µM) | 64 (≈ 80.6 µM) | ≤ 0.06 | 2 (≈ 2.52 µM)
CC[C@H]1OC(=O)[C@H](C)[C@H]2OC/C(=N\OCCCc3ccccc3)CCO[C@](C)(C[C@@H](C)C(=O)[C@H](C)[C@H]3NC(=O)O[C@@]31C)[C@H](O[C@@H]1O[C@H](C)C[C@H](N(C)C)[C@H]1O)[C@H]2C | 2 (≈ 2.49 µM) |  |  | 8 (≈ 9.97 µM) | 0.125 (≈ 0.156 µM) | 0.125 (≈ 0.156 µM) | 0.125 (≈ 0.156 µM) | ≤ 0.06 | 4 (≈ 4.99 µM) | > 64 | ≤ 0.06 | 2 (≈ 2.49 µM)
CC[C@H]1OC(=O)[C@H](C)[C@H]2OC/C(=N\OCCCCc3ccccc3)CCO[C@](C)(C[C@@H](C)C(=O)[C@H](C)[C@H]3NC(=O)O[C@@]31C)[C@H](O[C@@H]1O[C@H](C)C[C@H](N(C)C)[C@H]1O)[C@H]2C | 8 (≈ 9.8 µM) | 0.125 (≈ 0.153 µM) | 0.25 (≈ 0.306 µM) | 16 (≈ 19.6 µM) | 0.25 (≈ 0.306 µM) | 0.25 (≈ 0.306 µM) | 0.25 (≈ 0.306 µM) | ≤ 0.06 | 4 (≈ 4.9 µM) | 64 (≈ 78.4 µM) | ≤ 0.06 | 4 (≈ 4.9 µM)
CC[C@H]1OC(=O)[C@H](C)[C@H]2OC/C(=N\Oc3ccc(-c4ccccc4)cc3)CCO[C@](C)(C[C@@H](C)C(=O)[C@H](C)[C@H]3NC(=O)O[C@@]31C)[C@H](O[C@@H]1O[C@H](C)C[C@H](N(C)C)[C@H]1O)[C@H]2C | 8 (≈ 9.57 µM) | 0.125 (≈ 0.15 µM) | 0.25 (≈ 0.299 µM) | 2 (≈ 2.39 µM) | 0.5 (≈ 0.598 µM) | 1 (≈ 1.2 µM) | 0.5 (≈ 0.598 µM) | ≤ 0.06 | 0.25 (≈ 0.299 µM) | 16 (≈ 19.1 µM) | ≤ 0.06 | 8 (≈ 9.57 µM)
